# Measurements from different studies.
# Lines come from different studies, so protocols differ.
# Target: Protein kinase C epsilon type (PRKCE, Homo sapiens, UniProt Q02156)
# Residues used in one study (Q02156 1-737): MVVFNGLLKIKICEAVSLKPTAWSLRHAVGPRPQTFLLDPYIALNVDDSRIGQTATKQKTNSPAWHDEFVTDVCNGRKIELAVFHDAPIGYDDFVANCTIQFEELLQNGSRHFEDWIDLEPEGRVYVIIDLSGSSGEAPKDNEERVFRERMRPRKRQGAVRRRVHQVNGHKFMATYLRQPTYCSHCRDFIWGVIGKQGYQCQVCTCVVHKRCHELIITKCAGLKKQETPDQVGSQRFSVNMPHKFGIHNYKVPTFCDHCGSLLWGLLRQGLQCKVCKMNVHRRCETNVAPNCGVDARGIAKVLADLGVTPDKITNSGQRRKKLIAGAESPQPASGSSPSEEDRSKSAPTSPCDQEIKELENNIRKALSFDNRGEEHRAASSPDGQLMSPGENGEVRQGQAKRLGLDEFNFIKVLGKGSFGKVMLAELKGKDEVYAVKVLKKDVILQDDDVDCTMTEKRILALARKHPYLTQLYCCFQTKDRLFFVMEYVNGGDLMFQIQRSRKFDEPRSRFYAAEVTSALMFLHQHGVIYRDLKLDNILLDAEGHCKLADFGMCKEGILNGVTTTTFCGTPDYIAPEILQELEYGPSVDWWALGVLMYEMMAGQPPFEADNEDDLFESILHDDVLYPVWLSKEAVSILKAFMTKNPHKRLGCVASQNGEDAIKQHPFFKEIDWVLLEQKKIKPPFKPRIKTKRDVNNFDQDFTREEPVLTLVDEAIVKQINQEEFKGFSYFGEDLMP
Compound,observed,action,technique,concentration,quantity,result
N#Cc1ccc(NC(=O)Nc2ccccc2)cc1,cell-free assay,,competition with immobilised ligand,25 µM,remaining binding,100%
CCCCC(=O)Nc1ccc(-c2ccc3ncn(CCC)c(=O)c3c2)cn1,binding,,competition with immobilised ligand,0.5 µM,remaining binding,83%
C[C@H]1CC[C@H](n2c3cnccc3c3cnc(Nc4ccc5c(n4)CCN(C(=O)CO)C5)nc32)CC1,cell-free assay,,,1 µM,remaining signal,100%
CO[C@@H]1[C@H](N(C)C(=O)c2ccccc2)C[C@H]2O[C@]1(C)n1c3ccccc3c3c4c(c5c6ccccc6n2c5c31)C(=O)NC4,enzyme activity,inhibitor,,1 µM,inhibition,92%
C#Cc1cnc(Nc2ccnc(CO)c2)nc1Nc1ccccc1S(C)(=O)=NC#N (stereo not drawn),cell-free assay,,,1 µM,remaining signal,62%
CC#CC(=O)N1CCC[C@H]1c1nc(-c2ccc(C(=O)Nc3ccccn3)cc2)c2c(N)nccn12,enzyme activity,inhibitor,,1 µM,inhibition,0%
C1=C/COCc2cc(ccc2OCCN2CCCC2)Nc2nccc(n2)-c2cccc(c2)COC/1,binding,,,0.1 µM,remaining binding,68%
COc1ccc2oc(-c3ccc4nc(N)oc4c3)c/c(=N\c3ccccc3NC(=O)CCN)c2c1,binding,,,1 µM,remaining binding,106%
Cc1ccc(NC(=O)c2ccnc(C(F)(F)F)c2)cc1-c1cc(OCCO)nc(N2CCOCC2)c1,binding,,,1 µM,remaining binding,75%
